The source of these data is ChEMBL document CHEMBL1124816, “Effect of structure on potency and selectivity in 2,6-disubstituted 4-(2-arylethenyl)phenol lipoxygenase inhibitors” (J Med Chem, 1990).

Some results are limits rather than exact numbers.

The target of one assay is T1, Cyclooxygenase (Homo sapiens, UniProt P35354+P23219). The assay can be described thus: Inhibition of human platelet Prostaglandin G/H synthase.
A word on the IC50: it is the concentration at which inhibition is half-maximal. Low values mean greater potency, high ones weaker potency. `Cc1cc(/C=C2\CCOC2=O)cc(C)c1O` registered an IC50 of over 10 µM.
Same read-out and setting: the value for `CC(C)c1cc(/C=C/c2cccs2)cc(C(C)C)c1O` was under 1 µM; that for `Cc1cc(CCC(=O)c2ccc(F)cc2)cc(C)c1O` was under 10 µM; that for `Cc1cc(/C=C/c2ccc(Cl)cc2)cc(C)c1O` was 0.75 µM.
As for `COc1ccc(/C=C/c2cc(C(C)(C)C)c(O)c(C(C)(C)C)c2)cc1`, the IC50 is over 10 µM.
Same read-out and setting: the value for `COc1cc(/C=C/c2cccs2)cc(OC)c1O` was under 10 µM; that for `Cc1cc(/C=C/c2ccccn2)cc(C)c1O` was 2.5 µM; that for `CCc1cc(/C=C/c2cccs2)cc(CC)c1O` was under 10 µM.
`Cc1ccc(C)c(/C=C/c2cc(C)c(O)c(C)c2)c1` showed an IC50 of 1.3 µM.
For `Cc1cc(/C=C/c2ccccc2OCc2ccccc2)cc(C)c1O`, the IC50 was ~ 1 uM.
Still for that read-out and setting: the value for `Cc1ccc(/C=C/c2cc(C)c(O)c(C)c2)s1` was 0.78 µM; that for `CC(C)(C)c1cc(/C=C2\CCOC2=O)cc(C(C)(C)C)c1O` was 0.11 µM.
As for `Cc1cc(Cc2cccnc2)cc(C)c1O`, the IC50 is over 10 µM.
Same read-out and setting: to `CCCCOc1ccc(/C=C/c2cc(C)c(O)c(C)c2)cc1` belongs under 10 µM; to `C/C(=C\c1cc(C)c(O)c(C)c1)c1ccc(F)cc1`, 0.63 µM; to `Cc1cc(/C=C/C(=O)c2ccc(F)cc2)cc(C)c1O`, under 10 µM.
The same measure, in the same setting: the value for `Cc1cc(C(=O)/C=C/c2cccs2)cc(C)c1O` was under 10 µM.
The same measure, in the same setting: to `CCc1cc(/C=C/c2ccc(OC)cc2)cc(CC)c1O` belongs under 10 µM.
On to `CC(C)c1cc(/C=C/c2ccc(F)cc2)cc(C(C)C)c1O`, for which the IC50 is under 10 µM.
Compound `CC(C)c1cc(/C=C/c2cccnc2)cc(C(C)C)c1O` registered a concentration for half-maximal inhibition (IC50) of under 10 µM.

System in the next assay: not listed separately
As to the kind of experiment: Inhibition of human platelet Prostaglandin G/H synthase at the concentration of 10 uM. In a few lines:
(§1)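 CO activity measured in human platelets. Percent inhibition at a single test concentration is compared with untreated control, with significance by ANOVA and Tukey's multiple comparisons test (p < 0.05).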
By inhibition is commonly meant the relative decrease from the control value, in per cent. A higher inhibition goes with strong suppression. In turn, `Cc1cc(/C=C2\CCOC2=O)cc(C)c1O` showed an inhibition of 0%.
The same measure, in the same setting: to `Cc1cc(CCC(=O)c2ccc(F)cc2)cc(C)c1O` belongs 80%.
In turn, `COc1ccc(/C=C/c2cc(C(C)(C)C)c(O)c(C(C)(C)C)c2)cc1` had an inhibition of 5%.
For the compound `COc1cc(/C=C/c2cccs2)cc(OC)c1O`, the inhibition amounted to 86%.
The compound `CCc1cc(/C=C/c2cccs2)cc(CC)c1O` returned an inhibition of 96%.
Regarding `Cc1cc(/C=C/c2ccccc2OCc2ccccc2)cc(C)c1O`, the inhibition stood at 92%.
`Cc1cc(Cc2cccnc2)cc(C)c1O` showed an inhibition of 7%.
`CCCCOc1ccc(/C=C/c2cc(C)c(O)c(C)c2)cc1`: the inhibition was 67%.
Take `Cc1cc(/C=C/C(=O)c2ccc(F)cc2)cc(C)c1O`: the inhibition amounted to 71%.
Compound `Cc1cc(C(=O)/C=C/c2cccs2)cc(C)c1O` came in with an inhibition of 82%.
Same read-out and setting: the value for `CCc1cc(/C=C/c2ccc(OC)cc2)cc(CC)c1O` was 80%.
Still for that read-out and setting: to `CC(C)c1cc(/C=C/c2ccc(F)cc2)cc(C(C)C)c1O` belongs 74%.

Another assay concerns the target T1, Cyclooxygenase. As to the kind of experiment: Inhibition of human platelet Prostaglandin G/H synthase at the concentration of 1 uM. In a few lines: as §1
Consider `Cc1cc(/C=C2\CCOC2=O)cc(C)c1O`, for which the inhibition is 0%.
Take `Cc1cc(CCC(=O)c2ccc(F)cc2)cc(C)c1O`: the inhibition was 29%.
With `COc1ccc(/C=C/c2cc(C(C)(C)C)c(O)c(C(C)(C)C)c2)cc1`, the inhibition was 0%.
With `COc1cc(/C=C/c2cccs2)cc(OC)c1O`, the inhibition worked out at 1%.
In the case of `CCc1cc(/C=C/c2cccs2)cc(CC)c1O`, the inhibition is 39%.
Take `Cc1cc(/C=C/c2ccccc2OCc2ccccc2)cc(C)c1O`: the inhibition turned out to be 45%.
`Cc1cc(Cc2cccnc2)cc(C)c1O`: the inhibition stood at 0%.
On the same count and under the same terms, the value for `CCCCOc1ccc(/C=C/c2cc(C)c(O)c(C)c2)cc1` was 32%; that for `Cc1cc(/C=C/C(=O)c2ccc(F)cc2)cc(C)c1O` was 43%.
`Cc1cc(C(=O)/C=C/c2cccs2)cc(C)c1O` displayed an inhibition of 25%.
On the same count and under the same terms, the value for `CCc1cc(/C=C/c2ccc(OC)cc2)cc(CC)c1O` was 33%; that for `CC(C)c1cc(/C=C/c2ccc(F)cc2)cc(C(C)C)c1O` was 12%.

Another assay deals with T2, Polyunsaturated fatty acid 5-lipoxygenase (Homo sapiens) (UniProt P09917).
T2 sequence (whole entry): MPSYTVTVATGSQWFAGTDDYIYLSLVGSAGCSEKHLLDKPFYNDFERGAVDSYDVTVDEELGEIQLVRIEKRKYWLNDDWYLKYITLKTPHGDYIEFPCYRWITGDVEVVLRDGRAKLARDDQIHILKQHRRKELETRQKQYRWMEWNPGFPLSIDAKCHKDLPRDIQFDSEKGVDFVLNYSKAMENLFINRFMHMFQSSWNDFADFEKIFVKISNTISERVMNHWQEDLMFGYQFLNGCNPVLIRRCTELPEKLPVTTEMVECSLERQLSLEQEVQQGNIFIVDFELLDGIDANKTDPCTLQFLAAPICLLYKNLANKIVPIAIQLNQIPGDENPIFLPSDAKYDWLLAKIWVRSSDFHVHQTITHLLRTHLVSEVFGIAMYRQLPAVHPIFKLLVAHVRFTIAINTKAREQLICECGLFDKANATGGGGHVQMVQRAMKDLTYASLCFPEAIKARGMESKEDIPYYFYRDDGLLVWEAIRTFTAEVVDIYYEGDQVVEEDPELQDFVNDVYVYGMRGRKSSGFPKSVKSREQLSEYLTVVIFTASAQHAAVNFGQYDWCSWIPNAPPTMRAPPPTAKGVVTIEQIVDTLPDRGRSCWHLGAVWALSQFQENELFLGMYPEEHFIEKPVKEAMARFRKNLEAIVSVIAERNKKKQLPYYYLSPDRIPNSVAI
As to the kind of experiment: Inhibition of human neutrophil 5-lipoxygenase at the concentration of 0.1 uM. In a few lines:
(§2)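 5-LO activity measured in human peripheral blood leukocytes. Percent inhibition at a single test concentration is compared with untreated control, with significance by ANOVA and Tukey's multiple comparisons test (p < 0.05).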
`CC(C)c1cc(/C=C/c2cccs2)cc(C(C)C)c1O` displayed an inhibition of 14%.
Still for that read-out and setting: to `COc1cc(/C=C/c2cccs2)cc(OC)c1O` belongs 52%.
Still for that read-out and setting: the value for `Cc1cc(/C=C/c2ccccn2)cc(C)c1O` was 29%; that for `CCc1cc(/C=C/c2cccs2)cc(CC)c1O` was 52%; that for `Cc1cc(/C=C/c2ccccc2OCc2ccccc2)cc(C)c1O` was 18%.
Consider `Cc1ccc(/C=C/c2cc(C)c(O)c(C)c2)s1`, for which the inhibition was 26%.
Take `CCCCOc1ccc(/C=C/c2cc(C)c(O)c(C)c2)cc1`: the inhibition was found to be 7%.
The same measure, in the same setting: the value for `CCc1cc(/C=C/c2ccc(OC)cc2)cc(CC)c1O` was 15%.

The next assay deals with T2, Polyunsaturated fatty acid 5-lipoxygenase (Homo sapiens). As to the kind of experiment: Inhibition of human neutrophil 5-lipoxygenase at the concentration of 1 uM. In outline: as §2
For the compound `CC(C)c1cc(/C=C/c2cccs2)cc(C(C)C)c1O`, the inhibition was 94%.
As to `Cc1cc(CCC(=O)c2ccc(F)cc2)cc(C)c1O`, the inhibition came out at 44%.
Compound `COc1ccc(/C=C/c2cc(C(C)(C)C)c(O)c(C(C)(C)C)c2)cc1` gave an inhibition of 0%.
The same measure, in the same setting: the value for `COc1cc(/C=C/c2cccs2)cc(OC)c1O` was 93%; that for `Cc1cc(/C=C/c2ccccn2)cc(C)c1O` was 82%; that for `CCc1cc(/C=C/c2cccs2)cc(CC)c1O` was 89%.
`Cc1cc(/C=C/c2ccccc2OCc2ccccc2)cc(C)c1O` yielded an inhibition of 95%.
On the same count and under the same terms, the value for `Cc1ccc(/C=C/c2cc(C)c(O)c(C)c2)s1` was 87%; that for `Cc1cc(Cc2cccnc2)cc(C)c1O` was 5%.
Still for that read-out and setting: to `CCCCOc1ccc(/C=C/c2cc(C)c(O)c(C)c2)cc1` belongs 53%; to `CCc1cc(/C=C/c2ccc(OC)cc2)cc(CC)c1O`, 90%.

In a further assay the target is T3, Polyunsaturated fatty acid 5-lipoxygenase (Homo sapiens, UniProt P09917).
T3 sequence (P09917 whole entry): T2 sequence (whole entry)
As to the kind of experiment: Inhibition of human neutrophil 5-lipoxygenase.
Turning to `Cc1cc(/C=C2\CCOC2=O)cc(C)c1O`, the IC50 is over 1 µM.
In turn, `CC(C)c1cc(/C=C/c2cccs2)cc(C(C)C)c1O` came in with an IC50 of under 1 µM.
The compound `Cc1cc(CCC(=O)c2ccc(F)cc2)cc(C)c1O` showed an IC50 of over 1 µM.
Still for that read-out and setting: the value for `Cc1cc(/C=C/c2ccc(Cl)cc2)cc(C)c1O` was 0.17 µM; that for `COc1ccc(/C=C/c2cc(C(C)(C)C)c(O)c(C(C)(C)C)c2)cc1` was over 1 µM; that for `COc1cc(/C=C/c2cccs2)cc(OC)c1O` was about 0.1 µM.
Still for that read-out and setting: the value for `Cc1cc(/C=C/c2ccccn2)cc(C)c1O` was under 1 µM; that for `CCc1cc(/C=C/c2cccs2)cc(CC)c1O` was about 0.1 µM.
The same measure, in the same setting: to `Cc1ccc(C)c(/C=C/c2cc(C)c(O)c(C)c2)c1` belongs 0.24 µM; to `Cc1cc(/C=C/c2ccccc2OCc2ccccc2)cc(C)c1O`, under 1 µM.
In the case of `Cc1ccc(/C=C/c2cc(C)c(O)c(C)c2)s1`, the IC50 was under 1 µM.
For `Cc1cc(Cc2cccnc2)cc(C)c1O`, the IC50 was over 1 µM.
With `CCCCOc1ccc(/C=C/c2cc(C)c(O)c(C)c2)cc1`, the IC50 is about 1 µM.
Turning to `C/C(=C\c1cc(C)c(O)c(C)c1)c1ccc(F)cc1`, the IC50 came to 0.43 µM. In other words, the sub-micromolar range.
The same measure, in the same setting: to `Cc1cc(/C=C/C(=O)c2ccc(F)cc2)cc(C)c1O` belongs over 1 µM; to `Cc1cc(C(=O)/C=C/c2cccs2)cc(C)c1O`, over 1 µM; to `CCc1cc(/C=C/c2ccc(OC)cc2)cc(CC)c1O`, under 1 µM.
In turn, `CC(C)c1cc(/C=C/c2ccc(F)cc2)cc(C(C)C)c1O` yielded an IC50 of over 1 µM.
In turn, `CC(C)c1cc(/C=C/c2cccnc2)cc(C(C)C)c1O` had an IC50 of 0.2 µM.

Another assay has as its target T2, Polyunsaturated fatty acid 5-lipoxygenase (Homo sapiens). The assay can be described thus: Inhibition of lipoxygenase at the concentration of 1 uM. In outline:
as §2
With `Cc1cc(/C=C2\CCOC2=O)cc(C)c1O`, the inhibition was 1%.
Same read-out and setting: the value for `Cc1cc(/C=C/C(=O)c2ccc(F)cc2)cc(C)c1O` was 33%.
Consider `Cc1cc(C(=O)/C=C/c2cccs2)cc(C)c1O`, for which the inhibition was 0%.
As to `CC(C)c1cc(/C=C/c2ccc(F)cc2)cc(C(C)C)c1O`, the inhibition worked out at 40%.
